# Tested on: U2OS
# Assay: Multiplex assay against U2OS
# Assay type: toxicity, cell-based
# Settings: human
# Summary of the method: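 Compound was added to live cells that had been stained at seeding with Hoechst33342, BioTracker Green Microtubule Cytoskeleton Dye, MitoTracker Red and Annexin V Alexa Fluor 680, and imaging followed on a CQ1 microscope at 37°C and 5% CO2. CellPathfinder machine-learning gating divided cells into Hoechst high-intensity objects or normal cells, normal cells into healthy, pyknosed or fragmented nuclei, and pyknosed cells into mitotic or apoptotic. Tubulin, mitochondrial-mass and membrane-permeability phenotypes are per cents of healthy-nucleus cells.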
# [1] = 12 h, 1 µM, compound concentration 1 uM, replicate 1
# [2] = 12 h, 1 µM, compound concentration 1 uM, replicate 2
# [3] = 12 h, 10 µM, compound concentration 10 uM, replicate 1
# [4] = 12 h, 10 µM, compound concentration 10 uM, replicate 2
# [5] = 24 h, 1 µM, compound concentration 1 uM, replicate 1
# [6] = 24 h, 1 µM, compound concentration 1 uM, replicate 2
# [7] = 24 h, 10 µM, compound concentration 10 uM, replicate 1
# [8] = 24 h, 10 µM, compound concentration 10 uM, replicate 2
# [9] = 48 h, 1 µM, compound concentration 1 uM, replicate 1
# [10] = 48 h, 1 µM, compound concentration 1 uM, replicate 2
# [11] = 48 h, 10 µM, compound concentration 10 uM, replicate 1
# [12] = 48 h, 10 µM, compound concentration 10 uM, replicate 2
compound,measurement,setting,value
CCn1c(-c2nc3cc(C(=O)N4CCCC(N)C4)ccc3n2C)cc2ccccc21.Cl (stereo unspecified),Population Apoptotic (%),[1],61%
same,Population Fragmented Nuclei (%),[1],22%
same,Population Healthy Nuclei (%),[1],67%
same,Population Hoechst High Intensity Objects (%),[1],0%
same,Population Membrane Permeable-Phenotype (%),[1],4%
same,Population Mitochondria Different-Phenotype (%),[1],3%
same,Population Mitotic Cells (%),[1],38%
same,Population Normal (%),[1],99%
same,Population Pyknosed Nuclei (%),[1],9%
same,Population Tubulin-Different-Phenotype (%),[1],2%
same,Total Cell Count,[1],213
same,Population Apoptotic (%),[2],100%
same,Population Fragmented Nuclei (%),[2],18%
same,Population Healthy Nuclei (%),[2],77%
same,Population Hoechst High Intensity Objects (%),[2],5%
same,Population Membrane Permeable-Phenotype (%),[2],15%
same,Population Mitochondria Different-Phenotype (%),[2],18%
same,Population Mitotic Cells (%),[2],0%
same,Population Normal (%),[2],94%
same,Population Pyknosed Nuclei (%),[2],3%
same,Population Tubulin-Different-Phenotype (%),[2],13%
same,Total Cell Count,[2],90
same,Population Apoptotic (%),[3],48%
same,Population Fragmented Nuclei (%),[3],24%
same,Population Healthy Nuclei (%),[3],56%
same,Population Hoechst High Intensity Objects (%),[3],2%
same,Population Membrane Permeable-Phenotype (%),[3],34%
same,Population Mitochondria Different-Phenotype (%),[3],29%
same,Population Mitotic Cells (%),[3],51%
same,Population Normal (%),[3],97%
same,Population Pyknosed Nuclei (%),[3],19%
same,Population Tubulin-Different-Phenotype (%),[3],27%
same,Total Cell Count,[3],277
same,Population Apoptotic (%),[4],54%
same,Population Fragmented Nuclei (%),[4],21%
same,Population Healthy Nuclei (%),[4],60%
same,Population Hoechst High Intensity Objects (%),[4],1%
same,Population Membrane Permeable-Phenotype (%),[4],25%
same,Population Mitochondria Different-Phenotype (%),[4],55%
same,Population Mitotic Cells (%),[4],45%
same,Population Normal (%),[4],98%
same,Population Pyknosed Nuclei (%),[4],18%
same,Population Tubulin-Different-Phenotype (%),[4],48%
same,Total Cell Count,[4],135
same,Population Apoptotic (%),[5],82%
same,Population Fragmented Nuclei (%),[5],22%
same,Population Healthy Nuclei (%),[5],68%
same,Population Hoechst High Intensity Objects (%),[5],1%
same,Population Membrane Permeable-Phenotype (%),[5],6%
same,Population Mitochondria Different-Phenotype (%),[5],3%
same,Population Mitotic Cells (%),[5],17%
same,Population Normal (%),[5],98%
same,Population Pyknosed Nuclei (%),[5],9%
same,Population Tubulin-Different-Phenotype (%),[5],3%
same,Total Cell Count,[5],249
same,Population Apoptotic (%),[6],66%
same,Population Fragmented Nuclei (%),[6],25%
same,Population Hoechst High Intensity Objects (%),[6],3%
same,Population Membrane Permeable-Phenotype (%),[6],14%
same,Population Mitochondria Different-Phenotype (%),[6],13%
same,Population Mitotic Cells (%),[6],33%
same,Population Normal (%),[6],96%
same,Population Pyknosed Nuclei (%),[6],5%
same,Population Tubulin-Different-Phenotype (%),[6],13%
same,Total Cell Count,[6],112
same,Population Apoptotic (%),[7],62%
same,Population Fragmented Nuclei (%),[7],27%
same,Population Healthy Nuclei (%),[7],54%
same,Population Hoechst High Intensity Objects (%),[7],2%
same,Population Membrane Permeable-Phenotype (%),[7],16%
same,Population Mitochondria Different-Phenotype (%),[7],34%
same,Population Mitotic Cells (%),[7],38%
same,Population Normal (%),[7],97%
same,Population Pyknosed Nuclei (%),[7],17%
same,Population Tubulin-Different-Phenotype (%),[7],11%
same,Total Cell Count,[7],288
same,Population Apoptotic (%),[8],73%
same,Population Fragmented Nuclei (%),[8],19%
same,Population Healthy Nuclei (%),[8],64%
same,Population Hoechst High Intensity Objects (%),[8],3%
same,Population Membrane Permeable-Phenotype (%),[8],20%
same,Population Mitochondria Different-Phenotype (%),[8],53%
same,Population Mitotic Cells (%),[8],26%
same,Population Normal (%),[8],96%
same,Population Pyknosed Nuclei (%),[8],16%
same,Population Tubulin-Different-Phenotype (%),[8],26%
same,Total Cell Count,[8],146
same,Population Apoptotic (%),[9],75%
same,Population Fragmented Nuclei (%),[9],16%
same,Population Healthy Nuclei (%),[9],76%
same,Population Hoechst High Intensity Objects (%),[9],2%
same,Population Membrane Permeable-Phenotype (%),[9],8%
same,Population Mitochondria Different-Phenotype (%),[9],3%
same,Population Mitotic Cells (%),[9],25%
same,Population Normal (%),[9],97%
same,Population Pyknosed Nuclei (%),[9],6%
same,Population Tubulin-Different-Phenotype (%),[9],5%
same,Total Cell Count,[9],354
same,Population Apoptotic (%),[10],70%
same,Population Fragmented Nuclei (%),[10],22%
same,Population Healthy Nuclei (%),[10],70%
same,Population Hoechst High Intensity Objects (%),[10],4%
same,Population Membrane Permeable-Phenotype (%),[10],10%
same,Population Mitochondria Different-Phenotype (%),[10],9%
same,Population Mitotic Cells (%),[10],30%
same,Population Normal (%),[10],95%
same,Population Pyknosed Nuclei (%),[10],7%
same,Population Tubulin-Different-Phenotype (%),[10],8%
same,Total Cell Count,[10],145
same,Population Apoptotic (%),[11],78%
same,Population Fragmented Nuclei (%),[11],26%
same,Population Healthy Nuclei (%),[11],53%
same,Population Hoechst High Intensity Objects (%),[11],5%
same,Population Membrane Permeable-Phenotype (%),[11],23%
same,Population Mitochondria Different-Phenotype (%),[11],22%
same,Population Mitotic Cells (%),[11],21%
same,Population Normal (%),[11],94%
same,Population Pyknosed Nuclei (%),[11],19%
same,Population Tubulin-Different-Phenotype (%),[11],11%
same,Total Cell Count,[11],353
same,Population Apoptotic (%),[12],77%
same,Population Fragmented Nuclei (%),[12],18%
same,Population Healthy Nuclei (%),[12],64%
same,Population Hoechst High Intensity Objects (%),[12],6%
same,Population Membrane Permeable-Phenotype (%),[12],24%
same,Population Mitochondria Different-Phenotype (%),[12],39%
same,Population Mitotic Cells (%),[12],22%
same,Population Normal (%),[12],93%
same,Population Pyknosed Nuclei (%),[12],16%
same,Population Tubulin-Different-Phenotype (%),[12],19%
same,Total Cell Count,[12],173
O=c1ccc2ccc(OCCCCN3CCN(c4cccc5sccc45)CC3)cc2[nH]1 [BREXPIPRAZOLE],Population Apoptotic (%),[1],73%
same,Population Fragmented Nuclei (%),[1],23%
same,Population Healthy Nuclei (%),[1],62%
same,Population Hoechst High Intensity Objects (%),[1],6%
same,Population Membrane Permeable-Phenotype (%),[1],40%
same,Population Mitochondria Different-Phenotype (%),[1],19%
same,Population Mitotic Cells (%),[1],26%
same,Population Normal (%),[1],93%
same,Population Pyknosed Nuclei (%),[1],13%
same,Population Tubulin-Different-Phenotype (%),[1],36%
same,Total Cell Count,[1],178
same,Population Apoptotic (%),[2],55%
same,Population Fragmented Nuclei (%),[2],16%
same,Population Healthy Nuclei (%),[2],69%
same,Population Hoechst High Intensity Objects (%),[2],2%
same,Population Membrane Permeable-Phenotype (%),[2],32%
same,Population Mitochondria Different-Phenotype (%),[2],24%
same,Population Mitotic Cells (%),[2],44%
same,Population Normal (%),[2],97%
same,Population Pyknosed Nuclei (%),[2],14%
same,Population Tubulin-Different-Phenotype (%),[2],30%
same,Total Cell Count,[2],126
same,Population Apoptotic (%),[3],86%
same,Population Fragmented Nuclei (%),[3],31%
same,Population Healthy Nuclei (%),[3],27%
same,Population Hoechst High Intensity Objects (%),[3],6%
same,Population Membrane Permeable-Phenotype (%),[3],57%
same,Population Mitochondria Different-Phenotype (%),[3],82%
same,Population Mitotic Cells (%),[3],13%
same,Population Normal (%),[3],93%
same,Population Pyknosed Nuclei (%),[3],41%
same,Population Tubulin-Different-Phenotype (%),[3],83%
same,Total Cell Count,[3],220
same,Population Apoptotic (%),[4],82%
same,Population Fragmented Nuclei (%),[4],21%
same,Population Healthy Nuclei (%),[4],43%
same,Population Hoechst High Intensity Objects (%),[4],9%
same,Population Membrane Permeable-Phenotype (%),[4],53%
same,Population Mitochondria Different-Phenotype (%),[4],90%
same,Population Mitotic Cells (%),[4],17%
same,Population Normal (%),[4],90%
same,Population Pyknosed Nuclei (%),[4],35%
same,Population Tubulin-Different-Phenotype (%),[4],95%
same,Total Cell Count,[4],109
same,Population Apoptotic (%),[5],68%
same,Population Fragmented Nuclei (%),[5],26%
same,Population Healthy Nuclei (%),[5],55%
same,Population Hoechst High Intensity Objects (%),[5],3%
same,Population Membrane Permeable-Phenotype (%),[5],19%
same,Population Mitochondria Different-Phenotype (%),[5],22%
same,Population Mitotic Cells (%),[5],31%
same,Population Normal (%),[5],96%
same,Population Pyknosed Nuclei (%),[5],18%
same,Population Tubulin-Different-Phenotype (%),[5],18%
same,Total Cell Count,[5],181
same,Population Apoptotic (%),[6],66%
same,Population Fragmented Nuclei (%),[6],12%
same,Population Healthy Nuclei (%),[6],67%
same,Population Membrane Permeable-Phenotype (%),[6],22%
same,Population Mitochondria Different-Phenotype (%),[6],28%
same,Population Mitotic Cells (%),[6],33%
same,Population Pyknosed Nuclei (%),[6],19%
same,Population Tubulin-Different-Phenotype (%),[6],16%
same,Total Cell Count,[6],128
same,Population Apoptotic (%),[7],93%
same,Population Fragmented Nuclei (%),[7],30%
same,Population Healthy Nuclei (%),[7],25%
same,Population Hoechst High Intensity Objects (%),[7],13%
same,Population Membrane Permeable-Phenotype (%),[7],47%
same,Population Mitochondria Different-Phenotype (%),[7],67%
same,Population Mitotic Cells (%),[7],6%
same,Population Normal (%),[7],86%
same,Population Pyknosed Nuclei (%),[7],44%
same,Population Tubulin-Different-Phenotype (%),[7],76%
same,Total Cell Count,[7],213
same,Population Apoptotic (%),[8],91%
same,Population Fragmented Nuclei (%),[8],19%
same,Population Healthy Nuclei (%),[8],26%
same,Population Hoechst High Intensity Objects (%),[8],22%
same,Population Membrane Permeable-Phenotype (%),[8],56%
same,Population Mitochondria Different-Phenotype (%),[8],86%
same,Population Mitotic Cells (%),[8],8%
same,Population Normal (%),[8],77%
same,Population Pyknosed Nuclei (%),[8],54%
same,Population Tubulin-Different-Phenotype (%),[8],91%
same,Total Cell Count,[8],112
same,Population Apoptotic (%),[9],64%
same,Population Fragmented Nuclei (%),[9],21%
same,Population Healthy Nuclei (%),[9],61%
same,Population Hoechst High Intensity Objects (%),[9],4%
same,Population Membrane Permeable-Phenotype (%),[9],9%
same,Population Mitochondria Different-Phenotype (%),[9],12%
same,Population Mitotic Cells (%),[9],35%
same,Population Normal (%),[9],95%
same,Population Pyknosed Nuclei (%),[9],16%
same,Population Tubulin-Different-Phenotype (%),[9],8%
same,Total Cell Count,[9],240
same,Population Apoptotic (%),[10],73%
same,Population Fragmented Nuclei (%),[10],22%
same,Population Healthy Nuclei (%),[10],56%
same,Population Hoechst High Intensity Objects (%),[10],2%
same,Population Membrane Permeable-Phenotype (%),[10],34%
same,Population Mitochondria Different-Phenotype (%),[10],31%
same,Population Mitotic Cells (%),[10],26%
same,Population Normal (%),[10],97%
same,Population Pyknosed Nuclei (%),[10],21%
same,Population Tubulin-Different-Phenotype (%),[10],18%
same,Total Cell Count,[10],161
same,Population Apoptotic (%),[11],96%
same,Population Fragmented Nuclei (%),[11],45%
same,Population Healthy Nuclei (%),[11],12%
same,Population Hoechst High Intensity Objects (%),[11],26%
same,Population Membrane Permeable-Phenotype (%),[11],45%
same,Population Mitochondria Different-Phenotype (%),[11],30%
same,Population Mitotic Cells (%),[11],3%
same,Population Normal (%),[11],73%
same,Population Pyknosed Nuclei (%),[11],41%
same,Population Tubulin-Different-Phenotype (%),[11],40%
same,Total Cell Count,[11],215
same,Population Apoptotic (%),[12],100%
same,Population Fragmented Nuclei (%),[12],29%
same,Population Healthy Nuclei (%),[12],14%
same,Population Hoechst High Intensity Objects (%),[12],32%
same,Population Membrane Permeable-Phenotype (%),[12],70%
same,Population Mitochondria Different-Phenotype (%),[12],90%
same,Population Mitotic Cells (%),[12],0%
same,Population Normal (%),[12],67%
same,Population Pyknosed Nuclei (%),[12],56%
same,Population Tubulin-Different-Phenotype (%),[12],90%
same,Total Cell Count,[12],105
